Data as given in paper PMC9245008 (ACS chemical biology, 2022).

Experiments:
[1] = molecular target: IRAK1 (Homo sapiens, UniProt P51617); test: Dose–response of top 10 kinase hits; format: biochemical; details: read-out: IC50 IRAK1, n = 2
[2] = molecular target: T1, TAK1 (Homo sapiens, UniProt O43318); test: MRC Dundee kinase panel screen at 10 μM; format: biochemical
T1 sequence (O43318 with tags, fused parts or gaps limits assumed): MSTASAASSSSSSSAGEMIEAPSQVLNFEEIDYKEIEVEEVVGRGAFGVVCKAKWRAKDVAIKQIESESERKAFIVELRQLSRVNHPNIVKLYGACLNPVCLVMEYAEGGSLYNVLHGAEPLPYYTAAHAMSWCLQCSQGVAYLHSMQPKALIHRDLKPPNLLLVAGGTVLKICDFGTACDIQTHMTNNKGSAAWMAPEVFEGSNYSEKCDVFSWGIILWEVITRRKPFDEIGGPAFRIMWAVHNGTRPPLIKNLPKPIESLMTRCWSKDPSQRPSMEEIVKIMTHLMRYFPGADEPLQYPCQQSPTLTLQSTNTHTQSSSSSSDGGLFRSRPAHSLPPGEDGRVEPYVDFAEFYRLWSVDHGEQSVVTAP

[3] = molecular target: T2, ULK2 (Homo sapiens, UniProt Q8IYT8); test: Dose–response of top 10 kinase hits; format: biochemical; details: read-out: IC50 ULK2, n = 2
T2 sequence (Q8IYT8 1-1036): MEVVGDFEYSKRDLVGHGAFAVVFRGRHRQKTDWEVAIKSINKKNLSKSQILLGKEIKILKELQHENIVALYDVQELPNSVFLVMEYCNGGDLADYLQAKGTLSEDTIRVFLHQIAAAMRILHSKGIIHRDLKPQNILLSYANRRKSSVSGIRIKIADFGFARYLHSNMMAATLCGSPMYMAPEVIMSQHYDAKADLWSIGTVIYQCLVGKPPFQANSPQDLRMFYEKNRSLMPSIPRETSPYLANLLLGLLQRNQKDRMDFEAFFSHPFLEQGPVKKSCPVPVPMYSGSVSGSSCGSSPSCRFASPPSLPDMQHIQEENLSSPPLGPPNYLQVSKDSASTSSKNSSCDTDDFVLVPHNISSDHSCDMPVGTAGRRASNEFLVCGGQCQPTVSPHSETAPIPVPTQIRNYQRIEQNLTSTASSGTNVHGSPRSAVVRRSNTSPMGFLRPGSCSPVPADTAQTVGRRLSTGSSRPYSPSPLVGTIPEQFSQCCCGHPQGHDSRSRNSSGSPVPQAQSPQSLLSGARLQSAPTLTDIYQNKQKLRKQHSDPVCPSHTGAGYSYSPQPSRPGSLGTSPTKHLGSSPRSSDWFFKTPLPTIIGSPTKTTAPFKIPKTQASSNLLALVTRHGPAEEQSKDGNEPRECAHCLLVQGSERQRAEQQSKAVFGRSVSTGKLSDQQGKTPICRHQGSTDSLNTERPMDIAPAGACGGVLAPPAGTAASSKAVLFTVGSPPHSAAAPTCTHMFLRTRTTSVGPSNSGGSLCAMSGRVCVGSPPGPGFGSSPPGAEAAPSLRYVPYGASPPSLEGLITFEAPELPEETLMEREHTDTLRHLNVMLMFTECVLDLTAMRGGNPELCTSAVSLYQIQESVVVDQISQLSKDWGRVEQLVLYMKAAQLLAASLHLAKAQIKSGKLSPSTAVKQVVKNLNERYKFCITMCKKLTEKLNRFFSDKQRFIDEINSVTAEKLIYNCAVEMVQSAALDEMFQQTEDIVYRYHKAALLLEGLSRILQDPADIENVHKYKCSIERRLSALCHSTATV

[4] = Oral pharmacokinetics in Sprague-Dawley rats; format: in vivo
[5] = molecular target: MAP4K5 (Homo sapiens, UniProt Q9Y4K4); test: Dose–response of top 10 kinase hits; format: biochemical; details: read-out: IC50 MAP4K5, n = 2
MAP4K5, sequence (Q9Y4K4 whole entry): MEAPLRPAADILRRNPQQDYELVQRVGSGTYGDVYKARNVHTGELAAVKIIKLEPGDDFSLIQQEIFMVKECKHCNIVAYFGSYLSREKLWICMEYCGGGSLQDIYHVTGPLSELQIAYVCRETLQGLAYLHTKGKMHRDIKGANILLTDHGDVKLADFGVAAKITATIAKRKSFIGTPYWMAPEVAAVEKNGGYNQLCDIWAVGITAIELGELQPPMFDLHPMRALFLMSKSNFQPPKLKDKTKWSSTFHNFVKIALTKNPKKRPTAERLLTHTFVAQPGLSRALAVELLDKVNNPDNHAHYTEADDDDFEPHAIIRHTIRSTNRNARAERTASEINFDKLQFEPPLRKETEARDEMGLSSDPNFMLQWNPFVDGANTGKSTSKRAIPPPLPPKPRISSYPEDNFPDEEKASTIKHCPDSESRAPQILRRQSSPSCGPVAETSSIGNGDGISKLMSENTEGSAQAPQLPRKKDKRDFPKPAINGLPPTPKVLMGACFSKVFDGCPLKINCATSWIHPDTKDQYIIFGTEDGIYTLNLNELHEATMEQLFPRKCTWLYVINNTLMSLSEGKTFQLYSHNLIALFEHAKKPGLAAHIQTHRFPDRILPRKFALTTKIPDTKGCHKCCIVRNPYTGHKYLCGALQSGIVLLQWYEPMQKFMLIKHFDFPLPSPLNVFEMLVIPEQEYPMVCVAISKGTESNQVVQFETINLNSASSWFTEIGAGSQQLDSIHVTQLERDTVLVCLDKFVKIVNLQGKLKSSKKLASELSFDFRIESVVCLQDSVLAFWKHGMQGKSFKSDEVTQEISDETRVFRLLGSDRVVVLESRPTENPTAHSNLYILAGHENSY

[6] = tested on: TNF expression in THP-1 cells; test: Cytokine dose–response curves in THP-1 cells; format: cell-based, human; details: read-out: IC50 TNF expression; LPS-stimulated THP-1, 24 h
Method in brief: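 THP-1 cells differentiated with PMA (100 nM) for up to 72 h, then rested 24 h in PMA-free RPMI. Pretreated with test compound (3.2 nM–32 μM) or DMSO vehicle, then stimulated with LPS (10 ng/mL). After 24 h, TNF, IL-6 and IL-1β in supernatant measured by Luminex and expressed as percent of vehicle control; n = 3.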

[7] = molecular target: T3, TAK1 (Homo sapiens, UniProt O43318); test: Potency of takinib analogues against TAK1; format: biochemical
T3 sequence (O43318 1-303 limits assumed): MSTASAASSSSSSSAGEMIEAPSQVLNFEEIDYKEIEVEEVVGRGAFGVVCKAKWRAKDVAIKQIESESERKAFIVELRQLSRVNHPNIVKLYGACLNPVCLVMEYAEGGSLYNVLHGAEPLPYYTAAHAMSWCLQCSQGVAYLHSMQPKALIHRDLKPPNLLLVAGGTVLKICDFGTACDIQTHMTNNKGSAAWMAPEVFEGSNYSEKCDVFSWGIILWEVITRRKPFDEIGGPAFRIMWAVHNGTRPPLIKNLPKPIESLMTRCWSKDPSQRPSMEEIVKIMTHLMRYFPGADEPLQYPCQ

IRAK1, sequence (P51617 whole entry): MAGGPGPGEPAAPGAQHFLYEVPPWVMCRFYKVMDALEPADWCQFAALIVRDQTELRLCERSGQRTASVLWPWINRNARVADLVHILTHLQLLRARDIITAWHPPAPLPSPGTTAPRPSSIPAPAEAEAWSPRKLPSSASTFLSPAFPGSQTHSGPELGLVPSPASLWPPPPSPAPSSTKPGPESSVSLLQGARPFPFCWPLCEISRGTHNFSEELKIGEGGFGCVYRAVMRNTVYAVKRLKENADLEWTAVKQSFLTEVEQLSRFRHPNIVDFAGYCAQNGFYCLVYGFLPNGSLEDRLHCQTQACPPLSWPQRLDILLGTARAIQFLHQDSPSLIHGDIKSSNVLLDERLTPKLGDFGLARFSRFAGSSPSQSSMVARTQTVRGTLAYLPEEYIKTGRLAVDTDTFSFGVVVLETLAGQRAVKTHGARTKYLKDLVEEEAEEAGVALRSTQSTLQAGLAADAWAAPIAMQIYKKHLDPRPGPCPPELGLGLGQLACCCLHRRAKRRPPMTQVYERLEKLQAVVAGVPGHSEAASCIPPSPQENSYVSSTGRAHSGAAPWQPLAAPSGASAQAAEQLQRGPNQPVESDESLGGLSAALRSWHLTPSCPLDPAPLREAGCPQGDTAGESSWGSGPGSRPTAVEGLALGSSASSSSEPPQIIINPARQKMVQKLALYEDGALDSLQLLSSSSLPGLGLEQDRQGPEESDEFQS

CCCn1c(NC(=O)c2cccc(C(N)=O)c2)nc2ccc(CN3CCCCC3)cc21 [HS-276]
IC50 [1]: 0.264 µM | enzymatic activity [2]: < 15% | IC50 [3]: 0.063 µM | time up to which μM serum levels are shown ([4]; post oral gavage, species not stated): up to 8 h | time up to which μM plasma concentration is shown ([4]; rat, 50 mg/kg oral gavage): 8 to 12 h | peak urine concentration ([4]; rat, 50 mg/kg oral gavage, at 12 h): 100 µM | AUC0-last ([4]; rat, PO, 50 mg/kg): 6462 ng·h/mL | Cmax ([4]; rat, PO, 50 mg/kg): 1890 ng/mL | Tmax ([4]; rat, PO, 50 mg/kg): 2 h | half-life ([4]; rat, PO, 50 mg/kg): 5.46 h | IC50 [5]: 0.124 µM | IC50 [6]: 0.138 µM | Ki ([7]; TAK1): 0.0025 µM | IC50 ([7]; read-out: TAK1 IC50): 0.0025 µM
